Assay results as given in ChEMBL document CHEMBL5131563, “Accelerated Identification of Cell Active KRAS Inhibitory Macrocyclic Peptides using Mixture Libraries and Automated Ligand Identification System (ALIS) Technology” (J Med Chem, 2022).
*1 amine or outer side, *2 acyl side, *3 side chain or, on linkers, in order; H or OH if unused. Where a SMILES comes first, the peptide text is derived from it. Bridges are numbered along the chain shown (N, C = ends). [ ]: non-standard residue; d: D form. Pro(trans-3-OAllyl) = C=CCO[C@H]1CCN[C@@H]1C(=O)O; X2 = O=C([C@@H]1[C@H]2CC[C@H](C2)N1[*:1])[*:2]; Ala(4-thiazolyl) = N[C@@H](Cc1cscn1)C(=O)O; Bip = N[C@@H](Cc1ccc(-c2ccccc2)cc1)C(=O)O; Dip = N[C@H](C(=O)O)C(c1ccccc1)c1ccccc1; Ala(cPent) = N[C@@H](CC1CCCC1)C(=O)O; Cha = N[C@@H](CC1CCCCC1)C(=O)O; Cba = N[C@@H](CC1CCC1)C(=O)O; hLeu = CC(C)CC[C@H](N)C(=O)O; Nle = CCCC[C@H](N)C(=O)O; Dab = NCC[C@H](N)C(=O)O; Nva = CCC[C@H](N)C(=O)O

What was measured:
GTPase KRas = GTPase KRas (Homo sapiens, UniProt P01116, G12D); assay: Inhibition of recombinant biotinylated KRAS G12D mutant (unknown origin) assessed as inhibition of SOS-catalyzed nucleotide exchange preincubated for 60 mins followed by addition of human SOS protein and unlabeled GTP and measured after 60 mins by TR-FRET analysis
Sequence of GTPase KRas (P01116 whole entry G12D): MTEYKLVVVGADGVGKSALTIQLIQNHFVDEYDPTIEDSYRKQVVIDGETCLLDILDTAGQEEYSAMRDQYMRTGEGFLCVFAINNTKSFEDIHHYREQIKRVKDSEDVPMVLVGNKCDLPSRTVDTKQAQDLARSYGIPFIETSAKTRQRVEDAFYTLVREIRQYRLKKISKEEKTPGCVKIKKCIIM
Summary of the method: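 Biotinylated KRAS G12D was treated in EDTA buffer (1 h, RT), then loaded at 90 nM with 900 nM Bodipy-GDP and 15 nM Tb-streptavidin in Mg2+ buffer, HEPES pH 7.5 (6 h, RT). It was used at 1.5 nM assay solution with a 10-point, 3-fold DMSO compound series for 60 min at RT. A solution of 120 nM human SOS plus GTP was added for 60 min. The read-out was TR-FRET at 520/495 nm, normalized to DMSO and saturating-inhibitor controls, with a 4-parameter fit.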

[1] = Stability in human HeLa cell homogenate assessed as half life by LC-MS/MS analysis; type: ADME, cell-based
Summary of the method: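 HeLa cells suspended at 1 × 10^6 cells/mL, probe-sonicated on ice until homogeneous, stored frozen at –20 °C. Peptides incubated with homogenate (1 × 10^6 cells/mL equivalent); peptide loss over time quantified by LC-MS/MS to derive t1/2.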

| SMILES | IC50 (GTPase KRas) [nM] | half-life [1] [min] |
| --- | --- | --- |
| CC[C@H](C)[C@@H]1NC(=O)[C@H](Cc2ccc(O)cc2)NC(=O)[C@H](CC(C)C)NC(=O)[C@@H]2CCCN2C(=O)[C@@H](NC(=O)[C@H](CCCNC(=N)N)NC(=O)[C@H](CCCNC(=N)N)NC(C)=O)CSSC[C@@H](C(=O)N[C@@H](CCCNC(=N)N)C(=O)N[C@@H](CCCNC(=N)N)C(N)=O)NC(=O)[C@H](C(C)C)NC(=O)[C@@H]2CCCN2C(=O)[C@H](CC(=O)O)NC(=O)[C@H](Cc2cc(F)c(F)c(F)c2)NC(=O)[C@H](CO)NC1=O | 193 | 18 |
| CC[C@H](C)[C@@H]1NC(=O)[C@H](Cc2ccc(O)cc2)NC(=O)[C@H](CC(C)C)NC(=O)[C@@H]2CCCN2C(=O)[C@@H](NC(=O)[C@H](CCCNC(=N)N)NC(=O)[C@H](CCCNC(=N)N)NC(C)=O)CSSC[C@@H](C(=O)N[C@@H](CCCNC(=N)N)C(=O)N[C@@H](CCCNC(=N)N)C(N)=O)NC(=O)[C@H](C(C)C)NC(=O)[C@@H]2CCCN2C(=O)[C@H](CC(=O)O)NC(=O)[C@H](C(c2ccccc2)c2ccccc2)NC(=O)[C@H](CO)NC1=O | 251 | 30 |
| CC[C@H](C)[C@@H]1NC(=O)[C@H](Cc2ccc(O)cc2)NC(=O)[C@H](CC(C)C)NC(=O)[C@@H]2CCCN2C(=O)[C@@H](NC(=O)[C@H](CCCNC(=N)N)NC(=O)[C@H](CCCNC(=N)N)NC(C)=O)CSSC[C@@H](C(=O)N[C@@H](CCCNC(=N)N)C(=O)N[C@@H](CCCNC(=N)N)C(N)=O)NC(=O)[C@H](C(C)C)NC(=O)[C@@H]2CCCN2C(=O)[C@H](CC(=O)O)NC(=O)[C@H](CC2CCCCC2)NC(=O)[C@H](CO)NC1=O | 1470 | 15 |
| CC[C@H](C)[C@@H]1NC(=O)[C@H](Cc2ccc(O)cc2)NC(=O)[C@H](CC(C)C)NC(=O)[C@@H]2CCCN2C(=O)[C@@H](NC(=O)[C@H](CCCNC(=N)N)NC(=O)[C@H](CCCNC(=N)N)NC(C)=O)CSSC[C@@H](C(=O)N[C@@H](CCCNC(=N)N)C(=O)N[C@@H](CCCNC(=N)N)C(N)=O)NC(=O)[C@H](C(C)C)NC(=O)[C@@H]2CCCN2C(=O)[C@H](CC(=O)O)NC(=O)[C@H](Cc2ccc(O)cc2)NC(=O)[C@H](CO)NC1=O (Ac-RRCPLYISYDPVCRR-NH2; disulfide 3-13) | 54 | 23 |
| CC[C@H](C)[C@@H]1NC(=O)[C@H](Cc2ccc(O)cc2)NC(=O)[C@H](CC(C)C)NC(=O)[C@@H]2CCCN2C(=O)[C@@H](NC(=O)[C@H](CCCNC(=N)N)NC(=O)[C@H](CCCNC(=N)N)NC(C)=O)CSSC[C@@H](C(=O)N[C@@H](CCCNC(=N)N)C(=O)N[C@@H](CCCNC(=N)N)C(N)=O)NC(=O)[C@H](C(C)C)NC(=O)[C@@H]2CCCN2C(=O)[C@H](CC(=O)O)NC(=O)[C@H](Cc2ccc(O)cc2)NC(=O)[C@H](Cc2cscn2)NC1=O (Ac-RRCPLYI[Ala(4-thiazolyl)]YDPVCRR-NH2; disulfide 3-13) | 2270 | 22 |
| CC[C@H](C)[C@@H]1NC(=O)[C@H](Cc2ccc(O)cc2)NC(=O)[C@H](CC(C)C)NC(=O)[C@@H]2CCCN2C(=O)[C@@H](NC(=O)[C@H](CCCNC(=N)N)NC(=O)[C@H](CCCNC(=N)N)NC(C)=O)CSSC[C@@H](C(=O)N[C@@H](CCCNC(=N)N)C(=O)N[C@@H](CCCNC(=N)N)C(N)=O)NC(=O)[C@H](C(C)C)NC(=O)[C@@H]2CCCN2C(=O)[C@H](CC(=O)O)NC(=O)[C@H](C(c2ccccc2)c2ccccc2)NC(=O)[C@H](CCN)NC1=O (Ac-RRCPLYI[Dab][Dip]DPVCRR-NH2; disulfide 3-13) | > 11100 | 34 |
| CCCC[C@@H]1NC(=O)[C@H]([C@@H](C)CC)NC(=O)[C@H](Cc2ccc(O)cc2)NC(=O)[C@H](CC(C)C)NC(=O)[C@@H]2CCCN2C(=O)[C@@H](NC(=O)[C@H](CCCNC(=N)N)NC(=O)[C@H](CCCNC(=N)N)NC(C)=O)CSSC[C@@H](C(=O)N[C@@H](CCCNC(=N)N)C(=O)N[C@@H](CCCNC(=N)N)C(N)=O)NC(=O)[C@H](C(C)C)NC(=O)[C@@H]2CCCN2C(=O)[C@H](CC(=O)O)NC(=O)[C@H](Cc2ccc(O)cc2)NC1=O (Ac-RRCPLYI[Nle]YDPVCRR-NH2; disulfide 3-13) | > 11100 | 25 |
| CCCC[C@@H]1NC(=O)[C@H]([C@@H](C)CC)NC(=O)[C@H](Cc2ccc(O)cc2)NC(=O)[C@H](CC(C)C)NC(=O)[C@@H]2CCCN2C(=O)[C@@H](NC(=O)[C@H](CCCNC(=N)N)NC(=O)[C@H](CCCNC(=N)N)NC(C)=O)CSSC[C@@H](C(=O)N[C@@H](CCCNC(=N)N)C(=O)N[C@@H](CCCNC(=N)N)C(N)=O)NC(=O)[C@H](C(C)C)NC(=O)[C@@H]2CCCN2C(=O)[C@H](CC(=O)O)NC(=O)[C@H](CC2CCCCC2)NC1=O (Ac-RRCPLYI[Nle][Cha]DPVCRR-NH2; disulfide 3-13) | > 11100 | 26 |
| CC(=O)N[C@@H](CCCNC(=N)N)C(=O)N[C@@H](CCCNC(=N)N)C(=O)N[C@H]1CSSC[C@@H](C(=O)N[C@@H](CCCNC(=N)N)C(=O)N[C@@H](CCCNC(=N)N)C(N)=O)NC(=O)[C@H](C(C)C)NC(=O)[C@@H]2CCCN2C(=O)[C@H](CC(=O)O)NC(=O)[C@H](Cc2ccc(O)cc2)NC(=O)[C@H](CO)NC(=O)[C@H](CC2CCCC2)NC(=O)[C@H](Cc2ccc(O)cc2)NC(=O)[C@H](CC(C)C)NC(=O)[C@@H]2CCCN2C1=O (Ac-RRCPLY[Ala(cPent)]SYDPVCRR-NH2; disulfide 3-13) | > 11100 | 23 |
| CCC[C@@H]1NC(=O)[C@H](Cc2ccc(O)cc2)NC(=O)[C@H](CC(C)C)NC(=O)[C@@H]2CCCN2C(=O)[C@@H](NC(=O)[C@H](CCCNC(=N)N)NC(=O)[C@H](CCCNC(=N)N)NC(C)=O)CSSC[C@@H](C(=O)N[C@@H](CCCNC(=N)N)C(=O)N[C@@H](CCCNC(=N)N)C(N)=O)NC(=O)[C@H](C(C)C)NC(=O)[C@@H]2CCCN2C(=O)[C@H](CC(=O)O)NC(=O)[C@H](Cc2ccc(O)cc2)NC(=O)[C@H](CO)NC1=O (Ac-RRCPLY[Nva]SYDPVCRR-NH2; disulfide 3-13) | > 11100 | 19 |
| CC(=O)N[C@@H](CCCNC(=N)N)C(=O)N[C@@H](CCCNC(=N)N)C(=O)N[C@H]1CSSC[C@@H](C(=O)N[C@@H](CCCNC(=N)N)C(=O)N[C@@H](CCCNC(=N)N)C(N)=O)NC(=O)[C@H](C(C)C)NC(=O)[C@@H]2CCCN2C(=O)[C@H](CC(=O)O)NC(=O)[C@H](Cc2ccc(O)cc2)NC(=O)[C@H](CO)NC(=O)[C@H](CCC(C)C)NC(=O)[C@H](Cc2ccc(O)cc2)NC(=O)[C@H](CC(C)C)NC(=O)[C@@H]2CCCN2C1=O (Ac-RRCPLY[hLeu]SYDPVCRR-NH2; disulfide 3-13) | > 11100 | 28 |
| CC[C@H](C)[C@@H]1NC(=O)[C@H](Cc2ccc(-c3ccccc3)cc2)NC(=O)[C@H](CC(C)C)NC(=O)[C@@H]2CCCN2C(=O)[C@@H](NC(=O)[C@H](CCCNC(=N)N)NC(=O)[C@H](CCCNC(=N)N)NC(C)=O)CSSC[C@@H](C(=O)N[C@@H](CCCNC(=N)N)C(=O)N[C@@H](CCCNC(=N)N)C(N)=O)NC(=O)[C@H](C(C)C)NC(=O)[C@@H]2CCCN2C(=O)[C@H](CC(=O)O)NC(=O)[C@H](Cc2ccc(O)cc2)NC(=O)[C@H](CO)NC1=O (Ac-RRCPL[Bip]ISYDPVCRR-NH2; disulfide 3-13) | 7 | 55 |
| CCC[C@@H]1NC(=O)[C@H](Cc2ccc(-c3ccccc3)cc2)NC(=O)[C@H](CC(C)C)NC(=O)[C@@H]2CCCN2C(=O)[C@@H](NC(=O)[C@H](CCCNC(=N)N)NC(=O)[C@H](CCCNC(=N)N)NC(C)=O)CSSC[C@@H](C(=O)N[C@@H](CCCNC(=N)N)C(=O)N[C@@H](CCCNC(=N)N)C(N)=O)NC(=O)[C@H](C(C)C)NC(=O)[C@@H]2CCCN2C(=O)[C@H](CC(=O)O)NC(=O)[C@H](Cc2ccc(O)cc2)NC(=O)[C@H](CO)NC1=O (Ac-RRCPL[Bip][Nva]SYDPVCRR-NH2; disulfide 3-13) | 604 | 26 |
| CC(=O)N[C@@H](CCCNC(=N)N)C(=O)N[C@@H](CCCNC(=N)N)C(=O)N[C@H]1CSSC[C@@H](C(=O)N[C@@H](CCCNC(=N)N)C(=O)N[C@@H](CCCNC(=N)N)C(N)=O)NC(=O)[C@H](C(C)C)NC(=O)[C@@H]2CCCN2C(=O)[C@H](CC(=O)O)NC(=O)[C@H](Cc2ccc(O)cc2)NC(=O)[C@H](CO)NC(=O)[C@H](CCC(C)C)NC(=O)[C@H](Cc2ccc(-c3ccccc3)cc2)NC(=O)[C@H](CC(C)C)NC(=O)[C@@H]2CCCN2C1=O (Ac-RRCPL[Bip][hLeu]SYDPVCRR-NH2; disulfide 3-13) | > 11100 | 17 |
| C=CCO[C@H]1CCN2C(=O)[C@@H](NC(=O)[C@H](CCCNC(=N)N)NC(=O)[C@H](CCCNC(=N)N)NC(C)=O)CSSC[C@@H](C(=O)N[C@@H](CCCNC(=N)N)C(=O)N[C@@H](CCCNC(=N)N)C(N)=O)NC(=O)[C@H](C(C)C)NC(=O)[C@@H]3CCCN3C(=O)[C@H](CC(=O)O)NC(=O)[C@H](Cc3ccc(O)cc3)NC(=O)[C@H](CO)NC(=O)[C@H]([C@@H](C)CC)NC(=O)[C@H](Cc3ccc(-c4ccccc4)cc3)NC(=O)[C@H](CC3CCC3)NC(=O)[C@H]12 (Ac-RRC[Pro(trans-3-OAllyl)][Cba][Bip]ISYDPVCRR-NH2; disulfide 3-13) | 2 | – |
| CC[C@H](C)[C@@H]1NC(=O)[C@H](Cc2ccc(-c3ccccc3)cc2)NC(=O)[C@H](CC(C)C)NC(=O)[C@@H]2[C@H]3CC[C@H](C3)N2C(=O)[C@@H](NC(=O)[C@H](CCCNC(=N)N)NC(=O)[C@H](CCCNC(=N)N)NC(C)=O)CSSC[C@@H](C(=O)N[C@@H](CCCNC(=N)N)C(=O)N[C@@H](CCCNC(=N)N)C(N)=O)NC(=O)[C@H](C(C)C)NC(=O)[C@@H]2CCCN2C(=O)[C@H](CC(=O)O)NC(=O)[C@H](Cc2ccc(O)cc2)NC(=O)[C@H](CO)NC1=O (Ac-RRC[X2]L[Bip]ISYDPVCRR-NH2; disulfide 3-13) | 201 | – |
